Hits are enriched below; roughly 1.2% of the tested compounds scored in any of these assays.
Tn6 DDE FP = DD(E)-Tn6 binding inhibition, primary FP screen; P02675; Fibrin DD(E) TRITC-Tn6 fluorescence polarization displacement; inhibition, % at 8.3 µM; actives 0.21% (n = 370,000);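 active means inhibition above a per-campaign cutoff: mean of compounds within control limits plus 3 SD, cut at about 15% in these data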;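 further: 0% = median of all compound wells on the plate and 100% = blocking peptide control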
Target sequence (P02675 whole entry, looked up): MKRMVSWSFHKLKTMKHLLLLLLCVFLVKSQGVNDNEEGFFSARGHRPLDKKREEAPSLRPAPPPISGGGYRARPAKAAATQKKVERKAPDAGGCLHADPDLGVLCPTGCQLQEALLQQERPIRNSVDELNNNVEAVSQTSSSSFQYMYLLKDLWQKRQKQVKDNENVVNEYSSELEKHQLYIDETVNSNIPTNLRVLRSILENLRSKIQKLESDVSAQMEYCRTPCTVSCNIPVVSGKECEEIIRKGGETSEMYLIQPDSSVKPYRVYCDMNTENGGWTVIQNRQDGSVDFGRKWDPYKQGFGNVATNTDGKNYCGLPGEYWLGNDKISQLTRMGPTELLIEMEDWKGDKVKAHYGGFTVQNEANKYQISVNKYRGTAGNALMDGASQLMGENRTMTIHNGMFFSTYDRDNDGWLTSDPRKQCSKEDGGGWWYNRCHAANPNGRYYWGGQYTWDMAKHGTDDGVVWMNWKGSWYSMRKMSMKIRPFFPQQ
CRFR2-BP antag = CRF-BP/CRF-R2 complex antagonism. actives 0.59% (n = 350,000). AID 588475. inhibition, % at 11.8 µM. HEK293 CRF-R2/CRF-BP, CRF-induced calcium fluorescence;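 active means inhibition of the ligand-induced calcium signal above about 50% at the single tested concentration, limit read from the data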
CRFBP-R2 agonist = CRF-BP/CRF-R2 complex agonism; HEK293 CRF-R2/CRF-BP, calcium dye fluorescence (FLIPR); percent of saturating CRF peptide response; actives 0.46% (n = 350,000); activation, % at 13.2 µM;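 active means activation of at least 50%, plus an integration ratio under a set limit after plate pattern correction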;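 further: plate controls were neutral control wells without compound for no effect and CRF at EC100 for full effect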
Tn7 DDE FP = disrupts Tn7 cyclic peptide binding to fibrin D-Dimer-E complex; P02675; FP displacement of FITC-Tn7 peptide from fibrin DD(E); 0% = median of compound wells per plate; inhibition, % at 8.3 µM; actives 0.13% (n = 370,000);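 active means inhibition above the mean of compounds falling within the control limits plus 3 SD of them, cut at about 14% in these data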;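 further: 0% = plate median of compound wells and 100% = 10 µM Aha-Tn7 peptide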
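Assay system: human fibrin DD(E) protein / Input: 2 µM fibrin DD(E) / Benchmarks: high control of 10 µM Aha-Tn7 peptide / Measured by: fluorescence polarization of the labelled Tn7 tracer / Medium: Tris buffer with calcium and detergent, pH 7.8 / Timing: 10 min compound pre-incubation, 3 h probe incubation at room temperature / Repeats: one replicate per compound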
* marks the source's active call; other numbers are inactive results.

For O=C(NCCNS(=O)(=O)c1ccc(C(F)(F)F)cc1)N1CCOCC1 the results were Tn6 DDE FP 1, CRFR2-BP antag -2, CRFBP-R2 agonist -1 and Tn7 DDE FP 0.
COC(=O)C1CN(Cc2ccc(F)cc2)CCS(=O)(=O)N1Cc1ccc(C)cc1 (stereo not drawn) was read as Tn6 DDE FP -1 and Tn7 DDE FP -4.
For Cc1nc(-n2[nH]c3c(c2=O)CCCC3)[nH]c(=O)c1Cc1ccccc1 the results were Tn6 DDE FP -7, CRFR2-BP antag -54, CRFBP-R2 agonist 58* and Tn7 DDE FP -6.
`Cc1cc(C)n2nc(C(=O)OCC(=O)NC3CCCCC3)nc2n1` gave Tn6 DDE FP -1, CRFR2-BP antag 3, CRFBP-R2 agonist 0 and Tn7 DDE FP -11.
Screening CCOc1ccccc1N(CC(=O)N1CCOCC1)S(=O)(=O)c1ccccc1 returned Tn6 DDE FP 1, CRFR2-BP antag -127, CRFBP-R2 agonist 291* and Tn7 DDE FP 0.
For COc1ccc(C[N+]2=C(N)NC3=C4CCCCC4n4c(=O)n(-c5ccccc5)c(=O)n4C3C2)c(OC)c1 (stereo not drawn) the results were Tn6 DDE FP 2 and Tn7 DDE FP 1.
Cc1ccc(NC(=O)[C@@H]2CC(=O)O[C@@H]2c2ccccc2)c(C)c1 was read as Tn6 DDE FP -2 and Tn7 DDE FP 4.
For COC(=O)CCCC1=CC2=C(c3ccccc3)C(=O)C(C)(OC(=O)C3CCCC3)C(=O)C2=CN1CCc1ccccn1 (stereo not drawn) the results were Tn6 DDE FP -3, CRFR2-BP antag 57*, CRFBP-R2 agonist 2 and Tn7 DDE FP 4.
Cc1cc(N=NC(=O)c2ccccc2O)c2ccccc2c1O was read as Tn6 DDE FP -1, CRFR2-BP antag 51*, CRFBP-R2 agonist 26 and Tn7 DDE FP -3.
For CCc1ccc(C(C)NC(=S)NC2CCCCC2)cc1 (stereo not drawn) the results were CRFR2-BP antag 71* and CRFBP-R2 agonist 5.
COc1ccc([N+](=O)[O-])cc1NS(=O)(=O)c1ccc(C)cc1 was read as Tn6 DDE FP -7, CRFR2-BP antag 21, CRFBP-R2 agonist -3 and Tn7 DDE FP -4.
For O=C(Nc1ccc(Cl)c(Cl)c1)C1CCCN(c2nnc(-n3cccc3)s2)C1 (stereo not drawn) the results were Tn6 DDE FP 7 and Tn7 DDE FP -2.
O=S(=O)([N-]c1nc2ccccc2nc1-[n+]1ccc(-c2ccncc2)cc1)c1ccccc1 was read as Tn6 DDE FP 0, CRFR2-BP antag -99, CRFBP-R2 agonist 224* and Tn7 DDE FP 1.
Cc1ccc(N2CCN(C(=O)CN3C(=O)c4ccccc4C3=O)CC2)cc1 was read as Tn6 DDE FP -4, CRFR2-BP antag 56*, CRFBP-R2 agonist 0 and Tn7 DDE FP 10.
Screening O=C(Nc1cccc(Cl)c1)c1cc(N=Nc2ccc([N+](=O)[O-])cc2Cl)ccc1O returned Tn6 DDE FP -5, CRFR2-BP antag 69*, CRFBP-R2 agonist 31 and Tn7 DDE FP 4.
C=C1C(C(=O)Nc2ccccc2)C1C(=O)Nc1ccccc1 (stereo not drawn) was read as Tn6 DDE FP 1, CRFR2-BP antag 59*, CRFBP-R2 agonist 0 and Tn7 DDE FP -5.
For O=C(O)c1ccc(Cl)c(NC(=S)NC(=O)c2cccc(COc3ccccc3)c2)c1 the results were Tn6 DDE FP -6, CRFR2-BP antag 52*, CRFBP-R2 agonist -6 and Tn7 DDE FP 1.
`CCC(=O)N1CCc2cc(Br)c(S(=O)(=O)N3CCC(C(=O)NCCCOC(C)C)CC3)cc21` gave Tn6 DDE FP 6 and Tn7 DDE FP -4.
Screening Cc1ccc(NC(=O)C2CC3CCC2C3)c(C)c1 (stereo not drawn) returned Tn6 DDE FP 2 and Tn7 DDE FP 3.
Cn1nc([N+](=O)[O-])nc1Oc1ccccc1 was read as Tn6 DDE FP -5, CRFR2-BP antag 23, CRFBP-R2 agonist 0 and Tn7 DDE FP 2.
`C=CCc1cccc2cc(C(=O)Nc3ccc(S(=O)(=O)Nc4nnc(CC)s4)cc3)c(=O)oc12` gave Tn6 DDE FP 3, CRFR2-BP antag 61*, CRFBP-R2 agonist -1 and Tn7 DDE FP -7.
For Cc1ccc(C=C(C#N)C(=O)c2ccccc2)cc1 the results were Tn6 DDE FP -1 and Tn7 DDE FP -2.
`NC(=Nc1cccc(F)c1)NC(=O)OCc1ccccc1` gave Tn6 DDE FP 4 and Tn7 DDE FP -1.
O=Nc1nc2ncccn2c1-c1ccccc1 was read as Tn6 DDE FP 3, CRFR2-BP antag 58*, CRFBP-R2 agonist 7 and Tn7 DDE FP 4.
Screening COCCCN1C(=O)[C@H](CC(=O)NCC2CCCCC2)[C@]2(C(=O)OC)CCCCC=C12 returned Tn6 DDE FP 0 and Tn7 DDE FP 10.
Screening O=C1NC(Cc2c[nH]c3ccccc23)C(=O)N1Cc1cccc2ccccc12 (stereo not drawn) returned Tn6 DDE FP -6, CRFR2-BP antag 51*, CRFBP-R2 agonist 1 and Tn7 DDE FP -5.
For CCOc1cc(-c2cn(S(=O)(=O)c3cccc4nsnc34)nc2N)cc(OCC)c1OCC the results were Tn6 DDE FP 0, CRFR2-BP antag 70*, CRFBP-R2 agonist -2 and Tn7 DDE FP -6.
`Cc1cc(=O)oc2c1ccc1oc(/C(=N/O)c3ccccc3)c(C)c12` gave Tn6 DDE FP -1, CRFR2-BP antag 118*, CRFBP-R2 agonist -1 and Tn7 DDE FP -4.
COc1cc(/C=C2\SC(=S)N(NC(=O)c3cccc(O)c3)C2=O)ccc1O was read as Tn6 DDE FP -13, CRFR2-BP antag -62, CRFBP-R2 agonist 64* and Tn7 DDE FP -13.
For COc1ccc(NC2CCCN(C(=O)c3csc(C(C)C)n3)C2)cc1OC (stereo not drawn) the results were Tn6 DDE FP 1, CRFR2-BP antag 0, CRFBP-R2 agonist 0 and Tn7 DDE FP -6.
`CCOC(=O)C1CCN(c2cc3c(cc2NC(=O)c2ccccc2Br)n(C)c(=O)n3C)CC1` gave Tn6 DDE FP -1, CRFR2-BP antag -3, CRFBP-R2 agonist -5 and Tn7 DDE FP 2.
COc1ccc(C(C)(NC(C)=O)c2nc(-c3cc(F)cc(F)c3)cs2)cc1 (stereo not drawn) was read as Tn6 DDE FP 1 and Tn7 DDE FP -1.
CCCNC(=O)Cn1c(=O)/c(=C/c2ccc(-c3ccc([N+](=O)[O-])cc3)o2)s/c1=C\C(=O)C(C)(C)C was read as Tn6 DDE FP -6, CRFR2-BP antag -93, CRFBP-R2 agonist 165* and Tn7 DDE FP -4.
CCc1cccc(C)c1NC(=S)N1CCCCC1c1cccnc1 (stereo not drawn) was read as Tn6 DDE FP 7, CRFR2-BP antag 17, CRFBP-R2 agonist 54* and Tn7 DDE FP -2.

Screens: PubChem BioAssay, several laboratories
